SENP8 block-1: blocks human SENP8 cleavage of Nedd8 substrate | hit rate 0.64% among 360,000 | inhibition, % at 20 µM | recombinant SENP8, Nedd8 substrate fluorescence | Q96LD8; in the data active = inhibition mostly above about 40%, no sharp cut-off; inactive = mostly below about 27%
SENP7 inh: SENP7 protease inhibition | Q9BQF6 | recombinant SENP7, Z-RLRGG-aminoluciferin luminescence, 40 min | inhibition, % at 5 µM | hit rate 1.5% among 330,000 | AID 434973;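 active = inhibition above about 50% at the single test dose, limit read from the data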;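 note: plate controls were DMSO with enzyme for no effect and no enzyme buffer wells for full effect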
UBC13 polyUb: blocks human UBC13 polyubiquitin chain formation. hit rate 0.47% among 330,000. TR-FRET. P61088. inhibition, % at 20 µM; in the data active = inhibition above about 45%, passing the limit was not always enough; inconclusive = no clear call, values can overlap the other calls
Target sequence (P61088 whole entry, looked up): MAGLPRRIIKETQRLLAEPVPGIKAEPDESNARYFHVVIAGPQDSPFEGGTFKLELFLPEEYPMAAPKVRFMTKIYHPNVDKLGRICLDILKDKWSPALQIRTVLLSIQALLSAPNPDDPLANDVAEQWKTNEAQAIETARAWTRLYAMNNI
SENP6 inh: SENP6 protease inhibition. Q9GZR1. Recombinant SENP6 catalytic domain, aminoluciferin luminescence. inhibition, % at 10 µM. hit rate 1.8% among 330,000. AID 2599;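 active = inhibition above about 50% at the single tested dose, limit read from the data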;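 note: plate controls were DMSO wells with enzyme for no effect and DMSO wells lacking enzyme for full effect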
Target sequence (Q9GZR1 628-1112 limits assumed): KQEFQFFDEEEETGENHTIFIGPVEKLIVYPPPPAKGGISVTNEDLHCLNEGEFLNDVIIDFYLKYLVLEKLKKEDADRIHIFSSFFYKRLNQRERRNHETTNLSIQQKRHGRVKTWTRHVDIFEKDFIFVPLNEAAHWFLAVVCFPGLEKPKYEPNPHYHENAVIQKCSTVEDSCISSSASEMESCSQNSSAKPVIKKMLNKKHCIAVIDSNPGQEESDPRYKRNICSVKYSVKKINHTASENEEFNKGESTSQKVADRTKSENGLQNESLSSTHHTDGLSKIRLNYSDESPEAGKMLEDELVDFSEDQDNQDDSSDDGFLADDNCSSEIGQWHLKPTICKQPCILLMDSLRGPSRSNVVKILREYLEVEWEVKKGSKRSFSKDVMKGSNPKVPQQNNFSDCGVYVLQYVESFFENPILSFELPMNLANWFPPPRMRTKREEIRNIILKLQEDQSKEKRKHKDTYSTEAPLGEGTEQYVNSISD
Apaf1 inhib: blocks human Apaf-1 apoptosome activity; hit rate 0.71% among 330,000; inhibition, % at 20 µM; O14727; reconstituted apoptosome caspase-3 activity, DEVD-Rh110 fluorescence; active = inhibition of at least 40% at 20 µM;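 note: plate controls were DMSO wells for no effect and DEVD-CHO caspase inhibitor wells for full effect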
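Assay system: Apoptosome proteins | Medium: pH 7.5 Hepes buffer with CHAPS, BSA, DTT | Also added: Cytochrome c and DEVD-Rh110 substrate | Times: 30 min plus 50 min, RT | Detection: Rhodamine 110 fluorescence at Ex 480/Em 540 nm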
SENP8 block-2: blocks the human protease SENP8; purified SENP8, Z-RLRGG-aminoluciferin cleavage, luminescence; Q96LD8; hit rate 1.2% among 330,000; inhibition, % at 10 µM; in the data active = inhibition above about 50%
Casp3 UBC13 ctr: inhibits human caspase-3 in UBC13 counter-screen; shares compounds with UBC13 polyUb; Recombinant caspase-3, Caspase-Glo 3/7 luminescence, 60 min; inhibition, % at 20 µM; hit rate 4% among 1,400;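 active = mean inhibition across replicates above about 26%, limit read from the data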;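 note: plate controls were DMSO with caspase-3 for no effect and DMSO wells lacking enzyme for full effect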
UBC13 conf: human UBC13 polyubiquitin inhibition, confirmed. shares compounds with UBC13 polyUb. UBC13 polyubiquitination, TR-FRET, biochemical. inhibition, % at 10 µM. hit rate 68% among 1,400; in the data active = inhibition above about 45%; inconclusive = no clear call, values can overlap the other calls
* = called active by the depositor; i = inactive; ? = inconclusive; . = no result given. Compounds with a hit are over-represented: about 3% of the library has one in this group of screens.

SMILES	SENP8 block-1	SENP7 inh	UBC13 polyUb	SENP6 inh	Apaf1 inhib	SENP8 block-2	Casp3 UBC13 ctr	UBC13 conf
CC(C)(C)NC(=O)C1C(c2ccccc2)=Nc2ccccc2N1C(=O)c1ccc(C(F)(F)F)cc1 (centres undefined)	6	.	.	.	.	.	.	.
CCSc1nc(-c2ccccc2)c2cc(Cl)ccc2n1	-289	0	49*	-13	7	-11	-3	?
COC(=O)c1ccc(N/C=C\C(=O)c2ccc3c(c2)OCO3)cc1	-406	-8	-7	-6	-6	-4	.	.
C#Cc1ccc(NC(=O)C2(C)CCN2C(=O)Cc2ccc(C(C)C)cc2)cc1 (centres undefined)	14	.	.	.	.	.	.	.
S=C(NCc1cccs1)Nc1ccccc1	12	7	4	10	6	-2	.	.
Cc1cc(C)nc(Nc2nc(C(N)Cc3ccc(Cl)cc3)cs2)n1 (centres undefined)	14	.	.	.	.	.	.	.
COc1ccc(S(=O)(=O)Nc2cccc3c2O[C@H](CN(C)Cc2ccccc2)[C@@H](C)CN([C@H](C)CO)C3=O)cc1	12	-2	-5	-14	53*	-7	.	.
CCn1c(O)c(N=NC(=S)NCC2CCCO2)c2ccccc21 (centres undefined)	21	-3	77*	-14	0	0	2	95*
CNS(=O)(=O)c1cccc(C(=O)Nc2cccc(Cl)c2)c1	19	17	5	26	-4	-10	.	.
CCC(CC)C(=O)N(C)c1c(C)nc2c(OCc3ccc(F)c(F)c3)cccn12	14	.	.	.	.	.	.	.
Cc1ccnc(NCc2c(O)ccc3ccccc23)c1	-9	5	54*	-17	10	-18	-1	76*
COc1ccc(N/C=C/C(=O)c2ccc(Cl)cc2)cc1	-12	43	-6	-6	14	-13	.	.
Cn1cc(/C=C/c2cc[n+](C)cc2)c2cc(Cl)ccc21	-31	.	.	.	.	.	.	.
O/N=C/c1cn(-c2ccccc2)nc1-c1ccc2c(c1)OCCO2	2	7	46*	-8	15	-2	-2	48*
COc1ccc(C(=O)Nn2c(SCC(=O)NCC3CCCO3)nc3ccccc3c2=O)cc1 (centres undefined)	20	-3	58*	23	1	18	71*	48*
CCOC(=O)N1CCc2c(sc(NC(=O)CN(CC)CC)c2C#N)C1	18	6	78*	-12	-14	8	-2	95*
COc1cc2c3nnc(-c4ccc(F)cc4)c-3cn(Cc3ccc(F)cc3)c2cc1OC	-446	7	65*	-6	26	-4	-4	41
O=C(NNC(=O)C1CCN(S(=O)(=O)c2ccc(Cl)cc2)CC1)c1ccc(S(=O)(=O)N2CCCCC2)cc1	-4	-2	56*	6	6	-9	7	52*
CCCc1nc2c3ccccc3ccn2c1Cc1ccc(OC)cc1C	-154	.	.	.	.	.	.	.
Nc1ccn(C2OC(CCl)C(O)C2O)c(=O)n1 (centres undefined)	13	.	.	.	.	.	.	.
Cc1c(Br)c(C(=O)NNC(=O)c2ccc(C(C)(C)C)cc2)nn1C	16	0	56*	-7	-24	6	0	57*
CC(C)C(C(=O)NCc1ccccc1)N1CCN(c2ccccc2F)CC1 (centres undefined)	16	.	.	.	.	.	.	.
O=C(Nc1cccnc1)c1cn(-c2ccccc2)nc1-c1cccs1	4	-2	19	-4	-11	2	.	.
Cc1cccc(NC(=O)COc2ccc3oc4c(c3c2)CCCC4)n1	-15	4	-4	-4	-2	-1	.	.
COc1ccccc1NC(=O)c1c(N=Cc2c(O)ccc3ccccc23)cnn1C	24	3	58*	-11	0	-4	0	66*
SMILES	SENP8 block-1	SENP7 inh	UBC13 polyUb	SENP6 inh	Apaf1 inhib	SENP8 block-2	Casp3 UBC13 ctr	UBC13 conf
CCOC(=O)c1c(NC(=O)c2ccc(C)cc2)sc2c1CC(C)(C)NC2(C)C	.	10	49*	-4	54*	-2	-3	11
CCc1nc2c(OCCC3CCCCC3)cccn2c1N(C=O)Cc1ccccc1	4	.	.	.	.	.	.	.
Cc1nc2ccccc2n1C1CCN(CC(=O)Nc2ccccc2Br)CC1	4	-2	58*	2	2	-1	-4	74*
O=C(CSc1cc(Cl)ccc1Cl)NCC(=O)Nc1ccc(F)c(F)c1F	3	-14	71*	-19	13	-14	-1	79*
Cc1nc2sc3c(c2c(=O)o1)CCCC3	6	-7	2	-4	-6	-2	.	.
COc1ccc(Cn2cc3c(-c4ccc(F)cc4)nnc-3c3cc(OC)c(OC)cc32)cc1	-437	-6	87*	-9	34	-6	-2	39
COCCNC(=S)N=Nc1c(O)[nH]c2ccc([N+](=O)[O-])cc12	29	-7	89*	-29	-5	-7	1	96*
Cc1occc1C(=O)Nc1cccc(C(=O)NCc2ccccc2)c1	4	-8	-11	-29	6	-6	.	.
